Reference: ChEMBL document CHEMBL3414503, “Distinct novel quinazolinone exhibits selective inhibition in MGC-803 cancer cells by dictating mutant p53 function” (Eur J Med Chem, 2015)
The source made the active and inactive calls. No cut-off for these calls is given here.

What was measured:
[1] = system: Cellular tumor antigen p53 (Homo sapiens), P04637 [UNDEFINED MUTATION]; assay: Inhibition of P53 mutant in human MGC803 cells assessed as upregulation of Bim expression at 1 to 10 uM after 24 hrs by Western blot analysis; format: cell-based; settings: MGC-803
NCI-H460 = assay: Cytotoxicity against human NCI-H460 cells assessed as cell viability after 48 hrs by MTT assay; format: functional, cell-based; settings: NCI-H460, 48 h
Outline: (§1)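 Cells were trypsinized, seeded in 96-well plates at 2 × 10³ cells/well and grown for 24 h. Medium was then replaced with compound solutions (in DMSO, range from 0.1) for 48 h, and viability was read by MTT. Cancer lines were grown in RPMI 1640 + 10% FCS. IC50 from 3 independent experiments, each in triplicate.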

MGC-803 [2] = assay: Cell cycle arrest in human MGC803 cells assessed as accumulation at G2/M phase at 10 uM after 48 hrs by propidium iodide staining-based FACS analysis relative to control; format: functional
[3] = Cytotoxicity against human WI38 cells expressing wild type p53 assessed as cell viability at 1 to 10 uM after 48 hrs by MTT assay; format: cell-based; settings: wi-38, 48 h
Outline: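 WI-38 normal lung fibroblasts, grown in DMEM + 10% FCS, seeded at 2 × 10³ cells/well in 96-well plates for 24 h. Then exposed to compound (in DMSO) for 48 h, with viability by MTT.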

MGC-803 [4] = assay: Cytotoxicity against human MGC803 cells assessed as cell size at 1 uM after 48 hrs by FACS analysis relative to control; format: functional
Outline: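 Cells treated 48 h with DMSO or compound at […] as printed. Forward scatter (mean FSC-H) measured by FACS and given relative to control cells.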

[5] = system: Cellular tumor antigen p53 (Homo sapiens), P04637 [UNDEFINED MUTATION]; assay: Inhibition of P53 mutant in human MGC803 cells assessed as decrease in p21 expression at 1 to 10 uM after 24 hrs by Western blot analysis; format: cell-based; settings: MGC-803
Outline: (§2)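 MGC-803 cells, 3 × 10⁵ per well of a 6-well plate, exposed to compound for 24 h. Cells were washed in ice-cold PBS and lysed in sample buffer, then run on SDS-PAGE and transferred to nitrocellulose. Blots were probed with primary antibodies and […] anti-rabbit IgG and developed by ECL.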

MGC-803 [6] = assay: Cell cycle arrest in human MGC803 cells assessed as accumulation at G0/G1 phase at 10 uM after 48 hrs by propidium iodide staining-based FACS analysis relative to control; format: functional
MGC-803 [7] = assay: Cell cycle arrest in human MGC803 cells assessed as accumulation at G0/G1 phase at 1 uM after 48 hrs by propidium iodide staining-based FACS analysis relative to control; format: functional
MGC-803 [8] = assay: Induction of apoptosis in human MGC803 cells assessed as caspase-3 activation at 5 uM after 24 hrs by FITC-DEVD-FMK probe-based flow cytometric analysis (reference value: 1.8%); format: functional
Outline: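 Treated and control MGC-803 cells (5 µM, 24 h) harvested at 1 × 10⁶ cells/mL in RPMI 1640 + 10% FCS. Incubated with FITC-DEVD-FMK for 1 h at 37 °C, 5% CO₂, then analysed by flow cytometry with 488 nm excitation. Given as percent change versus untreated control.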

MGC-803 [9] = assay: Cell cycle arrest in human MGC803 cells assessed as accumulation at S phase at 1 uM after 48 hrs by propidium iodide staining-based FACS analysis relative to control; format: functional
[10] = system: Cellular tumor antigen p53 (Homo sapiens), P04637 [UNDEFINED MUTATION]; assay: Inhibition of P53 mutant phosphorylation at s392 in human MGC803 cells at 1 to 10 uM after 24 hrs by Western blot analysis; format: cell-based; settings: MGC-803; outline: as §2
[11] = system: Cellular tumor antigen p53 (Homo sapiens), P04637 [UNDEFINED MUTATION]; assay: Inhibition of P53 mutant acetylation at k373 in human MGC803 cells at 1 to 10 uM after 24 hrs by Western blot analysis; format: cell-based; settings: MGC-803; outline: as §2
HepG2 = assay: Cytotoxicity against human HepG2 cells assessed as cell viability after 48 hrs by MTT assay; format: functional, cell-based; settings: HepG2, 48 h; outline: as §1
[12] = system: Cellular tumor antigen p53 (Homo sapiens), P04637 [UNDEFINED MUTATION]; assay: Inhibition of P53 mutant in human MGC803 cells assessed as downregulation of Bcl-2 expression at 1 to 10 uM after 24 hrs by Western blot analysis; format: cell-based; settings: MGC-803
MGC-803 [13] = assay: Cell cycle arrest in human MGC803 cells assessed as accumulation at sub G1 phase at 1 uM after 48 hrs by propidium iodide staining-based FACS analysis relative to control; format: functional
[14] = system: Cellular tumor antigen p53 (Homo sapiens), P04637 [UNDEFINED MUTATION]; assay: Inhibition of P53 mutant in human MGC803 cells assessed as AIF release from mitochondria and translocation to nucleus at 1 to 10 uM after 48 hrs by immunostaining assay; format: cell-based; settings: MGC-803
Outline: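 MGC-803 cells on slides, 48 h after treatment, were washed in PBS and fixed in 4% paraformaldehyde. They were immunostained for AIF with primary antibody and a Cy3-conjugated secondary.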

MGC-803 [15] = assay: Cell cycle arrest in human MGC803 cells assessed as accumulation at S phase at 10 uM after 48 hrs by propidium iodide staining-based FACS analysis relative to control; format: functional
MGC-803 [16] = assay: Cytotoxicity against human MGC803 cells assessed as cell viability after 48 hrs by MTT assay; format: functional, cell-based; settings: MGC-803, 48 h; outline: as §1
MGC-803 [17] = assay: Induction of apoptosis in human MGC803 cells assessed as chromatin condensation at 1 to 10 uM after 48 hrs by Hoechst 33258 staining-based fluorescence confocal microscopic analysis; format: functional, cell-based
Outline: (§3)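 MGC-803 cells grown on glass slides and treated 48 h. They were then washed in PBS, fixed in 4% paraformaldehyde and permeabilized with 1% Triton X-100. After four washes, Hoechst 33258 ([…] final) was added in the last wash to stain nuclei.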

A-375 = assay: Cytotoxicity against human A375 cells assessed as cell viability after 48 hrs by MTT assay; format: functional, cell-based; settings: A-375, 48 h; outline: as §1
MGC-803 [18] = assay: Cell cycle arrest in human MGC803 cells assessed as accumulation at G2/M phase at 1 uM after 48 hrs by propidium iodide staining-based FACS analysis relative to control; format: functional
[19] = system: Cellular tumor antigen p53 (Homo sapiens), P04637 [UNDEFINED MUTATION]; assay: Inhibition of P53 mutant in human MGC803 cells assessed as change in BAX expression at 1 to 10 uM after 24 hrs by Western blot analysis; format: cell-based; settings: MGC-803
[20] = system: Cellular tumor antigen p53 (Homo sapiens), P04637 [UNDEFINED MUTATION]; assay: Inhibition of P53 mutant in human MGC803 cells assessed as upregulation of cdk2 activity at 1 to 10 uM after 24 hrs by Western blot analysis; settings: MGC-803
MGC-803 [21] = assay: Cell cycle arrest in human MGC803 cells assessed as accumulation at sub G1 phase at 10 uM after 48 hrs by propidium iodide staining-based FACS analysis relative to control; format: functional
MGC-803 [22] = assay: Induction of apoptosis in human MGC803 cells assessed as chromatin fragmentation at 1 to 10 uM after 48 hrs by Hoechst 33258 staining-based fluorescence confocal microscopic analysis; format: functional, cell-based; outline: as §3

Chain of Cellular tumor antigen p53 (Homo sapiens), P04637 [UNDEFINED MUTATION] (P04637 whole entry, looked up, stated change not applied): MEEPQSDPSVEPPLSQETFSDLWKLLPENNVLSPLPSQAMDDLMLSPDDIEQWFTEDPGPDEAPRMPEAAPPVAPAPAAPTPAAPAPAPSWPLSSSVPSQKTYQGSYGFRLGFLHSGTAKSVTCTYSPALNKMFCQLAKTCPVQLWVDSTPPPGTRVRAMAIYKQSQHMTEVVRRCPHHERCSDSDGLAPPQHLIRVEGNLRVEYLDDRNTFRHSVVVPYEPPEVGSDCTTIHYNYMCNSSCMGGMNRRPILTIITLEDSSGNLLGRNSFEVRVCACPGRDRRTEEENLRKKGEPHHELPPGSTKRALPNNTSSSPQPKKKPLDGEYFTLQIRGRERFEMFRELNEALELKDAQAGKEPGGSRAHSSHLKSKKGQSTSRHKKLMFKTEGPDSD

Which inhibition [1] does the source give for `COc1cc2nc(/C=C/c3ccc(Cl)cc3)n(CCCN(C)C)c(=O)c2cc1OC` here?
The inhibition was “Active”.

And the IC50 (NCI-H460)?
The IC50 was 7.15 µM.

And the Activity (MGC-803 [2])?
The Activity was 20.25%.

And the Activity [3]?
Its Activity is “Non-toxic”.

What about the Activity (MGC-803 [4]) of the same compound?
The Activity was 59.4%.

What about the inhibition [5] of the same compound?
Its inhibition is “Active”.

And the Activity (MGC-803 [6])?
Its Activity is 19.42%.

And the Activity (MGC-803 [7])?
Its Activity is 51.79%.

What about the Activity (MGC-803 [8]) of the same compound?
The Activity was 3.5%.

And the Activity (MGC-803 [9])?
Its Activity is 29.22%.

And the inhibition [10]?
The inhibition was “Active”.

And the inhibition [11]?
Its inhibition is “Active”.

And the IC50 (HepG2)?
Its IC50 is 6.96 µM.

And the inhibition [12]?
The inhibition was “Active”.

What about the Activity (MGC-803 [13]) of the same compound?
The Activity was 4.89%.

And the inhibition [14]?
The inhibition was “Active”.

And the Activity (MGC-803 [15])?
The Activity was 29.93%.

And the IC50 (MGC-803 [16])?
The IC50 was 3.18 µM.

What about the Activity (MGC-803 [17]) of the same compound?
The Activity was “Active”.

And the IC50 (A-375)?
Its IC50 is > 20 µM.

And the Activity (MGC-803 [18])?
The Activity was 14.1%.

And the inhibition [19]?
Its inhibition is “inactive”.

What about the inhibition [20] of the same compound?
Its inhibition is “Active”.

And the Activity (MGC-803 [21])?
Its Activity is 30.4%.

What about the Activity (MGC-803 [22]) of the same compound?
The Activity was “Active”.
